Data as given in publication PMC2916699 (Journal of molecular biology, 2009).
Where a SMILES comes first, the peptide text is derived from it. The star is where a group is joined. Dansyl = CN(C)c1cccc2c(S(=O)(=O)*)cccc12

biological target: FTase·I2 complex (Rattus norvegicus, UniProt Q02293+Q04631); assay: Peptide binding affinity by fluorescence anisotropy; conditions: not given

| Compound | Kd [nM] |
| --- | --- |
| CC[C@H](C)[C@H](NC(=O)[C@H](CO)NC(=O)[C@H](CS)NC(=O)[C@H](CCCCN)NC(=O)[C@@H](NS(=O)(=O)c1cccc2c(N(C)C)cccc12)[C@@H](C)O)C(=O)N[C@@H](CCSC)C(=O)O [CSIM] (Dansyl-TKCSIM-OH) | 6 ± 2 |
| CC[C@H](C)[C@H](NC(=O)[C@H](CS)NC(=O)[C@H](CCCCN)NC(=O)[C@@H](NS(=O)(=O)c1cccc2c(N(C)C)cccc12)[C@@H](C)O)C(=O)N[C@H](C(=O)N[C@@H](C)C(=O)O)C(C)C [CIVA] (Dansyl-TKCIVA-OH) | 5 ± 2 |

biological target: T1, protein farnesyltransferase (FTase) (Rattus norvegicus, UniProt Q02293+Q04631); assay: Steady state continuous dansyl fluorescence assay, kcat/Km peptide; assay type: biochemical; conditions: initial library, multiple-turnover substrates; 10 μM FPP, 0.4–10 μM dansylated peptide, 25–300 nM FTase, 50 mM HEPPSO pH 7.8, 5 mM TCEP, 5 mM MgCl2, 10 μM ZnCl, 25 °C
Method in brief: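 Dansyl-TKCxxx peptides (0.4–10 μM) with saturating FPP 10 μM, 50 mM HEPPSO pH 7.8, 5 mM TCEP, 5 mM MgCl2, 10 μM ZnCl, 25 °C. FTase (25–300 nM) started the reaction. Dansyl fluorescence (ex 340, em 520 nm) followed to endpoint (~2–6 h). Rates converted to product using endpoint fluorescence. kcat/Km from linear or Michaelis–Menten fit of V/[E] versus peptide.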

| Compound | kcat/Km [M⁻¹ s⁻¹] |
| --- | --- |
| CNLM | 1000 ± 300 |
| CVQM | 270 ± 30 |
| CGIA | 160 ± 50 |
| CGLF | 450 ± 60 |
| CTVF | 1300 ± 100 |
| CQTA | 530 ± 20 |
| CVLQ | 780 ± 30 |
| CLML | 150 ± 20 |
| CSVQ | 1200 ± 400 |
| CGLY | 1000 ± 100 |

same assay, conditions: targeted library, multiple-turnover substrates; dansyl fluorescence, 25 °C

| Compound | kcat/KM^peptide [M⁻¹ s⁻¹] |
| --- | --- |
| CNLK | 6300 ± 1600 |
| CLLV | 100 ± 60 |
| CSLA | 2500 ± 300 |
| CHLS | 460 ± 20 |
| CVHF | 460 ± 40 |
| CHIQ | 2200 ± 600 |
| CHLM | 2000 ± 300 |
| CFVN | 2100 ± 700 |
| CHIM | 3300 ± 400 |
| CALQ | 12000 ± 2000 |
| CKIV | 870 ± 70 |
| CGVV | 90 ± 30 |
| CYLA | 4700 ± 300 |
| CEIQ | 3100 ± 600 |
| CTIV | 7200 ± 800 |
| CALV | 100 ± 20 |
| CHVM | 10000 ± 8000 |
| CFTN | 970 ± 70 |
| CSLH | 210 ± 10 |
| CDVK | 3600 ± 800 |
| CYIS | 12000 ± 5000 |
| CFPS | 4700 ± 500 |
| CTVS | 5800 ± 1200 |
| CHVQ | 4500 ± 800 |

biological target: T1, protein farnesyltransferase (FTase); assay: not given; assay type: biochemical; conditions: single-turnover only (STO) peptides, initial library; 0.4–0.8 μM FTase, 50–100 μM dansylated peptide, 0.1–0.2 μM FPP, 50 mM HEPPSO pH 7.8, 5 mM MgCl2, 2 mM TCEP, 25 °C
Method in brief: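 Stopped-flow, pre-mix levels: FTase (0.8–1.6 μM) with FPP (0.2–0.4 μM) in HEPPSO pH 7.8, MgCl2, TCEP, plus a phosphate mop (PNPase 0.5 units mL−1, 15 mM 7-methylguanosine). This is mixed 1:1 with dansylated peptide (100 or 200 μM) containing MDCC-labelled A197C PBP (5–10 μM), inorganic pyrophosphatase and the mop. Emission is followed at 450 nm, and a single-exponential fit gives kfarn.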

| Compound | kfarn [s⁻¹] |
| --- | --- |
| CAKS | 2.3 ± 0.2 |
| CAVL | 0.91 ± 0.09 |
| CVLL | 0.83 ± 0.08 |
| TKCYSN | 0.0025 ± 0.0002 |
| CSEA | 0.020 ± 0.002 |
| CPLG | 0.019 ± 0.001 |
| CVSS | 0.097 ± 0.009 |

same assay, conditions: single-turnover only (STO) peptides, initial library; 0.4–0.8 μM FTase, 50–100 μM dansylated peptide, 0.1–0.2 μM FPP, 50 mM HEPPSO pH 7.8, 5 mM MgCl2, 2 mM TCEP, 25 °C; listed as TKCYSN

| Compound | kfarn [s⁻¹] |
| --- | --- |
| TKCYSN | 0.0025 |
